T cruzi growth-1 = T. cruzi proliferation inhibition; inhibition, % at 8.34 µM; T. cruzi beta-gal in NIH3T3, GalScreen luminescence, 90 h; actives 5.9% (n = 77,000); AID 624255;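 active = mean inhibition above about 93%, with at least 55% of replicates each passing it, limit read from the data, passing the limit was not always enough; inconclusive = only one of those two conditions holds; inactive = neither condition holds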
IDH1 R132H inh = IDH1 R132H (human) inhibition; inhibition, % at 10 µM; O75874; AID 624101; actives 0.18% (n = 70,000); IDH1 R132H reductase, diaphorase/resazurin fluorescence, 60 min; in the data active = inhibition above about 34%; inconclusive = no clear call, values can overlap the other calls; inactive = below about 11%
Target sequence (O75874 whole entry R132H): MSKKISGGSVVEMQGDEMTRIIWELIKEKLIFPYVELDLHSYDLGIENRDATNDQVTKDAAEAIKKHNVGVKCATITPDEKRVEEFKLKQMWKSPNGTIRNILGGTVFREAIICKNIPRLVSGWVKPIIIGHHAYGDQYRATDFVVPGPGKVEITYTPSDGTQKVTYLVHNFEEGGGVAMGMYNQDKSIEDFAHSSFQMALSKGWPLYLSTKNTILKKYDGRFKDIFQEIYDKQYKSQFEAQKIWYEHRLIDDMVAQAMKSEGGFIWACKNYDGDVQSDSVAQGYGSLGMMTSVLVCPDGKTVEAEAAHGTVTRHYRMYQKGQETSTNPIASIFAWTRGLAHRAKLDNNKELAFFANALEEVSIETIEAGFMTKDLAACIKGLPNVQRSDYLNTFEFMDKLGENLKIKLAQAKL
KDM4C inh = inhibitors of human demethylase GASC-1 KDM4C | actives 0.15% (n = 96,000) | AID 720574 | inhibition, % at 12.5 µM | GST-KDM4C 2-372, H3K9me3 peptide, LANCE TR-FRET;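 active = mean replicate inhibition above about 25%, with at least 55% of replicates also reaching it, limit read from the data, passing the limit was not always enough; inconclusive = only one of those two conditions met; inactive = neither condition met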
Target sequence (Q9H3R0 2-372 limits assumed): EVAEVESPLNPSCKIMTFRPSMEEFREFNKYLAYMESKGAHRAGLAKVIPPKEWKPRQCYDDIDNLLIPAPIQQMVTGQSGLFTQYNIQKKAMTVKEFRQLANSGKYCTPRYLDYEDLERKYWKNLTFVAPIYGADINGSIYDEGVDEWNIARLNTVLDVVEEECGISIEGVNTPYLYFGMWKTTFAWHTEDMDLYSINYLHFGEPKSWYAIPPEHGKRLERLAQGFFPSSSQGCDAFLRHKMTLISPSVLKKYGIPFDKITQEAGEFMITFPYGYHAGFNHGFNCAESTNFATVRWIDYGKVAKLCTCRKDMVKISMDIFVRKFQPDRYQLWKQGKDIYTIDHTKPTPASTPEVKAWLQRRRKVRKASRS
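System – N-terminal GST-fused human GASC-1 (KDM4C) fragment, residues 2-372 · Input – enzyme final amount 10 nM · Technique – LANCE TR-FRET, Eu antibody, ULight-streptavidin, EDTA, ex 340 nm, em 618/671 nm · Medium – HEPES buffer, pH 7.5, plus ascorbate · Incubation – enzyme reaction 30 min, then detection 60 min, both room temperature · Reagent – H3K9me3 peptide with Fe(II)/2OG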
Pf Dd2 inh = blocks growth of Plasmodium falciparum Dd2 parasites; AID 1159554; actives 2.3% (n = 94,000); P. falciparum Dd2 growth, SYBR Green, 72 h; stronger effect = lower value; activity change, % at 10 µM; in the data active = activity change below about -80%; inconclusive = no clear call, values can overlap the other calls
T cruzi growth-2 = inhibitors of T. cruzi proliferation; shares compounds with T cruzi growth-1; T. cruzi beta-gal in NIH3T3, GalScreen luminescence, 90 h; inhibition, % at 8.35 µM; actives 72% (n = 5,600); AID 651739;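 active = mean replicate inhibition above about 95% and at least 55% of replicates individually reaching it, limit read from the data; inconclusive = only one of the two criteria is met; inactive = neither criterion is met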
T cruzi growth-3 = inhibitors of T. cruzi proliferation. shares compounds with T cruzi growth-1. T. cruzi beta-gal in NIH3T3, GalScreen luminescence, 90 h. inhibition, % at 2.09 µM. actives 21% (n = 5,600);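 active = mean inhibition above about 95%, with at least 55% of replicates also reaching it, limit read from the data; inconclusive = meets just one of the two conditions; inactive = meets neither condition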
NIH3T3 tox = cytotoxicity in mouse NIH/3T3 fibroblasts | shares compounds with T cruzi growth-1 | NIH/3T3 viability, CellTiter-Glo ATP luminescence, 90 h | cytotoxicity (signal decrease), % at 8.35 µM | actives 14% (n = 5,600) | AID 651742;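 active = mean signal decrease across replicates above about 35% based on untreated-well scatter, with enough replicates individually passing, limit read from the data; inconclusive = no rule stated though some were filed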
NIH3T3 tox 2 = kills mouse NIH/3T3 fibroblasts. actives 56% (n = 5,600). shares compounds with T cruzi growth-1. NIH/3T3 viability, CellTiter-Glo ATP luminescence, 90 h. inhibition, % at 24.9 µM;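 active = mean loss of cell viability signal at or above a set limit, and enough replicates individually reaching it; inconclusive = meets only the mean limit or only the replicate share; inactive = meets neither condition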
Large screens that a line does not name were inactive (follow-up assays come after a bar, where shown). Compounds with a hit are over-represented: about 5.8% of the library has one in this group of screens.

Cc1cccc(-c2ccc([C@H]3[C@H](CO)N4CCCCN(C(=O)NC(C)C)C[C@@H]34)cc2)c1	T cruzi growth-1 106 (no result: IDH1 R132H inh) | T cruzi growth-2 107 | T cruzi growth-3 inactive | NIH3T3 tox inactive | NIH3T3 tox 2 96
CN(C)CC#Cc1ccc([C@@H]2[C@@H](CO)N3C(=O)CN(C(=O)CN(C)C)C[C@H]23)cc1	none (no result: T cruzi growth-1, IDH1 R132H inh)
C[C@H]1CCCCO[C@H](CN(C)C(=O)Nc2ccc(F)cc2)[C@@H](C)CN([C@@H](C)CO)C(=O)c2cc(NC(=O)c3ccncc3)ccc2O1	none (no result: IDH1 R132H inh)
COc1ccccc1C#Cc1ccc2c(c1)O[C@H](CN(C)Cc1ccccc1)[C@H](C)CN([C@@H](C)CO)S2(=O)=O	T cruzi growth-1 123 | T cruzi growth-2 105 | T cruzi growth-3 115 | NIH3T3 tox inactive | NIH3T3 tox 2 inactive
C[C@H](NC(=O)C[C@H]1C[C@@H]2c3cc(NC(=O)Nc4ccc(C(F)(F)F)cc4)ccc3O[C@@H]2[C@H](CO)O1)c1ccccc1	T cruzi growth-1 inconclusive | T cruzi growth-2 101.9 | T cruzi growth-3 inactive | NIH3T3 tox 47.7 | NIH3T3 tox 2 70.7
O=C(C[C@@H]1C[C@@H]2c3cc(NC(=O)Nc4ccc(C(F)(F)F)cc4)ccc3O[C@@H]2[C@H](CO)O1)NCc1ccc2c(c1)OCO2	none
CCCC#Cc1ccc2c(c1)O[C@H](CN(C)C(=O)c1ccccc1)[C@@H](C)CN([C@@H](C)CO)S2(=O)=O	T cruzi growth-1 111.6 | T cruzi growth-2 103.6 | T cruzi growth-3 inactive | NIH3T3 tox inactive | NIH3T3 tox 2 35.2
COc1ccc(NC(=O)N[C@H]2CC[C@H](CCNS(=O)(=O)c3cccc(Cl)c3)O[C@@H]2CO)cc1	none
O=C(C[C@H]1C[C@@H]2c3cc(NC(=O)c4cccnc4)ccc3O[C@@H]2[C@@H](CO)O1)NCCc1ccccc1	T cruzi growth-1 128.7 | T cruzi growth-2 inactive | T cruzi growth-3 inactive | NIH3T3 tox inactive | NIH3T3 tox 2 inactive
O=C(CCCCCCC(=O)Nc1ccccc1O)N/N=C/c1cc(O)ccc1Br	none (no result: T cruzi growth-1, KDM4C inh, Pf Dd2 inh)
O=S(=O)(c1cccs1)N1CCCCN2[C@H](C1)[C@H](c1ccc(C3=CCCCC3)cc1)[C@@H]2CO	T cruzi growth-1 119.8 (no result: IDH1 R132H inh, KDM4C inh) | T cruzi growth-2 108.9 | T cruzi growth-3 inactive | NIH3T3 tox inactive | NIH3T3 tox 2 inconclusive
C[C@H](CO)N1C[C@H](C)[C@@H](CN(C)Cc2ccccc2)OCCCC[C@H](C)Oc2ccc(NC(=O)c3ccncc3)cc2C1=O	none (no result: IDH1 R132H inh)
Cc1noc(C)c1S(=O)(=O)N(C)C[C@@H]1OCCCC[C@@H](C)Oc2ccc(NC(=O)Nc3ccc4c(c3)OCO4)cc2C(=O)N([C@@H](C)CO)C[C@@H]1C	none (no result: IDH1 R132H inh)
C[C@@H]1CCCCO[C@@H](CN(C)Cc2ccc3c(c2)OCO3)[C@H](C)CN([C@@H](C)CO)C(=O)c2cc(NS(=O)(=O)c3ccc(Cl)cc3)ccc2O1	none (no result: IDH1 R132H inh)
Cc1ccc(S(=O)(=O)Nc2ccc3c(c2)C(=O)N([C@H](C)CO)C[C@@H](C)[C@@H](CN(C)S(=O)(=O)c2ccc(F)cc2)OCCCC[C@H](C)O3)cc1	none (no result: T cruzi growth-1)
O=C(C[C@H]1C[C@H]2c3cc(NS(=O)(=O)c4ccc(F)cc4)ccc3O[C@H]2[C@H](CO)O1)NCc1ccc(Cl)cc1	none
Cc1ccc(S(=O)(=O)Nc2ccc3c(c2)C(=O)N([C@H](C)CO)C[C@@H](C)[C@H](CN(C)S(=O)(=O)c2ccc(F)cc2)OCCCC[C@@H](C)O3)cc1	T cruzi growth-1 109 | T cruzi growth-2 102 | T cruzi growth-3 inactive | NIH3T3 tox inactive | NIH3T3 tox 2 inactive
CCCNC(=O)N1[C@H](CNC(=O)c2cccc(F)c2)[C@@H](c2ccccc2)[C@@H]1CO	none (no result: IDH1 R132H inh)
N#C[C@H]1[C@H](c2ccc(-c3cccc(F)c3)cc2)[C@@H](CO)N1S(=O)(=O)c1cccc(F)c1	T cruzi growth-1 98 (no result: IDH1 R132H inh) | T cruzi growth-2 105 | T cruzi growth-3 inactive | NIH3T3 tox 41 | NIH3T3 tox 2 104
O=C(NC[C@@H]1CC[C@@H]2[C@@H](CN2C(=O)Cc2ccncc2)O1)C1CCOCC1	none (no result: T cruzi growth-1, IDH1 R132H inh, KDM4C inh)
N#C[C@H]1[C@H](c2ccccc2)[C@@H](CO)N1C(=O)C1CCCC1	none (no result: IDH1 R132H inh)
Cc1ccc(-c2ccc([C@@H]3[C@@H](CO)N4CCCCN(C(=O)c5ccc(F)cc5)C[C@@H]34)cc2)cc1	T cruzi growth-1 106.6 (no result: IDH1 R132H inh) | T cruzi growth-2 101.0 | T cruzi growth-3 inactive | NIH3T3 tox inactive | NIH3T3 tox 2 56.7
Cc1noc(C)c1S(=O)(=O)N(C)C[C@H]1OCCCC[C@@H](C)Oc2ccc(NC(=O)Cc3ccccc3)cc2C(=O)N([C@@H](C)CO)C[C@H]1C	none (no result: IDH1 R132H inh)
Cn1cnc(S(=O)(=O)N2CCCCN3[C@H](CO)[C@@H](c4ccc(-c5cccc(F)c5)cc4)[C@@H]3C2)c1	T cruzi growth-1 103.4 (no result: IDH1 R132H inh) | T cruzi growth-2 103.6 | T cruzi growth-3 inactive | NIH3T3 tox inactive | NIH3T3 tox 2 64.1
O=C(CN1CCOCC1)N1CCCCN2[C@@H](CO)[C@@H](c3ccc(C#Cc4ccccc4)cc3)[C@@H]2C1	T cruzi growth-1 98.2 (no result: IDH1 R132H inh) | T cruzi growth-2 inactive | T cruzi growth-3 inactive | NIH3T3 tox inactive | NIH3T3 tox 2 102.8
Cn1cnc(S(=O)(=O)N2CCCCN3[C@H](C2)[C@@H](c2ccc(C#CC4CCCC4)cc2)[C@@H]3CO)c1	none (no result: IDH1 R132H inh)
Cc1ccc(-c2ccc3c(c2)O[C@H](CN(C)C(=O)C2CCCCC2)[C@@H](C)CN([C@@H](C)CO)S3(=O)=O)cc1	T cruzi growth-1 123.3 (no result: IDH1 R132H inh) | T cruzi growth-2 102.3 | T cruzi growth-3 100.4 | NIH3T3 tox inactive | NIH3T3 tox 2 104.3
Cc1noc(C)c1NC(=O)Nc1ccc2c(c1)C(=O)N([C@@H](C)CO)C[C@H](C)[C@H](CN(C)S(=O)(=O)c1ccc(F)cc1)O2	none
C[C@H]1CCCCO[C@@H](CN(C)Cc2ccncc2)[C@@H](C)CN([C@@H](C)CO)C(=O)c2cc(NC(=O)Cc3ccccc3)ccc2O1	T cruzi growth-1 99 | T cruzi growth-2 104 | T cruzi growth-3 inactive | NIH3T3 tox inactive | NIH3T3 tox 2 inactive
O=S(=O)(c1ccccc1)N1CCCCN2[C@H](CO)[C@H](c3ccc(C#Cc4cccnc4)cc3)[C@@H]2C1	T cruzi growth-1 102 (no result: IDH1 R132H inh) | T cruzi growth-2 107 | T cruzi growth-3 inactive | NIH3T3 tox inactive | NIH3T3 tox 2 35
CC(C)C#Cc1ccc([C@H]2[C@@H](C#N)N(C(=O)c3ccccn3)[C@@H]2CO)cc1	T cruzi growth-1 inconclusive (no result: IDH1 R132H inh) | T cruzi growth-2 104 | T cruzi growth-3 102 | NIH3T3 tox inactive | NIH3T3 tox 2 inactive
C[C@H](CO)N1C[C@H](C)[C@H](CN(C)C(=O)Nc2cccc3ccccc23)Oc2ccc(NC(=O)CCN3CCOCC3)cc2C1=O	none

High-throughput results (PubChem)
